Source: publication PMC8682075 (Biochimie, 2020)
Where two headings read alike, the source gives them in different places.

Columns and labels:
[1] = target: T1, MMUT (methylmalonyl-CoA mutase) (Homo sapiens, UniProt P22033); experiment: Cobamide equilibrium binding by quenching of intrinsic protein fluorescence; settings: MMUT 0.2 μM, fluorescence quenching
T1 sequence (P22033 33-750): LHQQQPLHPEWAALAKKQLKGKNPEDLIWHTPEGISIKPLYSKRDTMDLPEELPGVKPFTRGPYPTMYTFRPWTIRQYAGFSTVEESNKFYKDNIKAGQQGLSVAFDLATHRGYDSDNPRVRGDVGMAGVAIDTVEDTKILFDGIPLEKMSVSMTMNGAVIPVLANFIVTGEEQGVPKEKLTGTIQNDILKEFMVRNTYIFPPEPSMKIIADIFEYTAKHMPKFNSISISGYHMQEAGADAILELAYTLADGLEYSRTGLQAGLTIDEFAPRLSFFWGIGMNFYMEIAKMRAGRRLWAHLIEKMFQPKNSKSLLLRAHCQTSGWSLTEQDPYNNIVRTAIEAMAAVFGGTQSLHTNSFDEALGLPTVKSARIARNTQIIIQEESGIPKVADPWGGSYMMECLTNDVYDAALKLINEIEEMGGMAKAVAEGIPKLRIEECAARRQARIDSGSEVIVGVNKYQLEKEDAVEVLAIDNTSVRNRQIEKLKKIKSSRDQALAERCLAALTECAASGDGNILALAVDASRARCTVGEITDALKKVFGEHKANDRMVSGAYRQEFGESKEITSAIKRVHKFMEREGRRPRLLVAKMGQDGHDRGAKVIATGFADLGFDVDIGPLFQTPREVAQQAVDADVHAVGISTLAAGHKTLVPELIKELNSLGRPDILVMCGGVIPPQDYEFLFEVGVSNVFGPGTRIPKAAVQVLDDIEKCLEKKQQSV
Summary of the method: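 Fluorescence quenching used MMUT at 0.2 μM, from N-terminal His-tag (E. coli BL21(DE3)pLysS) and C-terminal His-tag preparations. Adenosylated cofactor was titrated at 0.19–2.5 μM or 0.23–2.5 μM, depending on cofactor class. Plate-reader excitation/emission was 282/340 nm. Kd came from a quadratic fit allowing for ligand depletion. Values were averaged over ≥5 technical replicates from ≥2 independent experiments.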

[2] = target: T1, MMUT (methylmalonyl-CoA mutase); settings: cited from earlier work
[3] = system: MMUT variants G648D, V633G, G717V, P86L, Y100C, Y231N; experiment: Activity screen; assay type: biochemical, human; settings: cobamide 1 μM, variants 0.1 μM (G717V 1 μM), 30 minutes
Summary of the method: (§1)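 At 30 °C, reaction was started with thiokinase, MgCl₂, ADP and methylmalonyl-CoA. Final levels were cofactor 1 μM and (R)-methylmalonyl-CoA 2 mM. Enzyme was WT 0.01 μM, G717V 1 μM, other variants 0.1 μM. After 30 min, an aliquot went into 2.5 mM DTNB; CoA was taken from A412 (ε 14,150 M⁻¹ cm⁻¹).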

MMUT WT = target: T2, MMUT WT (Homo sapiens, UniProt P22033); experiment: Activity screen; assay type: biochemical; settings: cobamide 1 μM, MMUT WT 0.01 μM, 30 minutes
T2 sequence (P22033 33-750): T1 sequence (P22033 33-750)
Summary of the method: as §1

[4] = target: T1, MMUT (methylmalonyl-CoA mutase); settings: read-out: KM, app; previously reported value ref 57; cited from earlier work
[5] = target: T1, MMUT (methylmalonyl-CoA mutase); experiment: Coupled thiokinase/DTNB spectrophotometric MMUT activity assay; assay type: biochemical
Summary of the method: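 In the coupled kinetic assay, succinyl-CoA was converted by thiokinase to CoA, which was detected spectrophotometrically with DTNB. C-terminally His-tagged MMUT was at 10 nM. Enzymatically made (R)-methylmalonyl-CoA was fixed at 4 mM. Adenosylated cofactor was varied per cofactor, from 0.031 μM at lowest to 12 μM at highest. K_M,app and k_cat come from ≥5 replicates over ≥2 independent experiments and two biological samples.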

- Kd [1]: 80 ± 30 nM
- activity of WT MMUT with the cobamide (in words) (MMUT WT): active
- MMUT activity with the cobamide (in words) ([5]; coupled spectrophotometric assay): active
- Km ([5]; read-out: KM, app, methylmalonyl-CoA 4 mM, MMUT 10 nM): 0.04 ± 0.02 µM
SMILES: C/C1=C2/[N-][C@H]([C@H](CC(N)=O)[C@@]2(C)CCC(=O)NC[C@@H](C)OP(=O)([O-])O[C@H]2[C@@H](O)[C@@H](n3cnc4cc(C)c(C)cc43)O[C@@H]2CO)[C@]2(C)N=C(/C(C)=C3N=C(/C=C4N=C1[C@@H](CCC(N)=O)C\4(C)C)[C@@H](CCC(N)=O)[C@]\3(C)CC(N)=O)[C@@H](CCC(N)=O)[C@]2(C)CC(N)=O.[CH2-][C@H]1O[C@@H](n2cnc3c(N)ncnc32)[C@H](O)[C@@H]1O.[Co] [AdoCbl, adenosylcobalamin, reference compound]
- Kd ([2]; previous study of MMUT ref 49): 40 nM
- Kd ([2]; previous study of MMUT ref 50): 270 ± 110 nM
- activity of MMUT variants with the cobamide (in words) [3]: significantly reduced specific activity
- Km [4]: 0.05 µM
